The values that follow come from article PMC10028500 (RSC Advances, 2023).

The subject of assay [1] is ct-DNA. The settings on record: cited from earlier work.
Assay [2] deals with breast (MCF-7) cancer cell line. Description: IC50 by MTT assay, MCF-7. In kind it is cell-based. The settings on record: MCF-7, 48 h. A digest of the protocol: (§1)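 Cells were grown in DMEM at 37 °C, 5% CO2, 95% humidity, trypsinised and counted by trypan blue/hemocytometer. 10^4 cells per well were incubated 24 h, then test compound (3.5, 7, 14, 28, 56 μM; four replicates each) was added at ~70% confluence for 48 h. MTT (0.5 mg/mL) ran 4 h, then DMSO 15 min at room temperature, read at 595 nm. IC50 came from viability vs concentration curves.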
(Tetrazolium assays rely on reduction of a dye to a coloured formazan, in cell work by metabolically active cells.)

Assay [3] relates to Liver (HepG2) cancer cell line. Put plainly: IC50 by MTT assay, HepG2. In kind it is cell-based. The settings on record: HepG2, 48 h. A digest of the protocol:
as §1

The next assay has as its system HepG2 cells. Description: Flow cytometry analysis of the cell cycle of HepG2. The assay is classed as cell-based. The settings on record: HepG2, 24 h, around IC50 concentration. In outline: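 HepG2 cells (ca. 1 × 10^6) were seeded 24 h, then exposed to test compound for 24 h. Cells were harvested with 0.25% trypsin, spun 5 min at 1500 rpm, washed twice in PBS and fixed in 70% ethanol for 4 h at −20 °C. They were taken up in cold PBS with RNase A, stained with propidium iodide for 1 h in the dark and analysed by flow cytometry.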
On the technique in general: In flow cytometry, cells or beads pass a laser one at a time.

Assay [4] has as its system ct-DNA. Particulars: cited from earlier work. This is another data set of the same source.

For the molecule `CC[n+]1c(-c2ccccc2)c2cc(N)ccc2c2ccc(N)cc21` [ethidium bromide], the “binding constant (KEB) of ethidium bromide to DNA” value with ct-DNA [1] is 1 × 10^5.

On to `N.N.[Cl][Pt][Cl]` [Cisplatin], for which the 50% inhibitory concentration (IC50) in assay [2] came to 18.4 ± 2.72 µM; in assay [3], 19.7 ± 1.53 µM. Moreover, in the assay with HepG2 cells, the “cell population in the G1/G0, S and G2/M phases vs control” value is reported as “decreases”. The “cell population in the sub-G phase” value with HepG2 cells (control ca. 1%) is recorded as 47.3%.

For `[Cl-].[Pt+2].c1ccc(-c2cccc(-c3ccccn3)n2)nc1` [Pt(terpy)Cl], in the assay on ct-DNA [4], the DNA binding mode entry is recorded as “shifts gradually from the intercalation mode to the covalent binding mode”.

What is called IC50 is the midpoint of a concentration-inhibition curve.
